Measurements taken from ChEMBL document CHEMBL3112444, “Synthesis and anticancer activity of focused compound libraries from the natural product lead, oroidin” (2014).

Columns and labels:
[1] = Cytotoxicity against human U87 cells assessed as growth inhibition at 25 uM after 72 hrs by MTT assay relative to control; format: functional, U-87MG ATCC; settings: U-87 MG, read-out: GI
Outline: (§1)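 Cells in logarithmic growth kept in DMEM with 10% FBS, 10 mM sodium bicarbonate, penicillin 100 IU/mL, glutamine 4 mM, at 37 °C under 5% CO2. Plated in duplicate at 2500–4000 cells/well. Compound (30 mM DMSO stock) added 24 h after plating. MTT read at 540 nm after 72 h exposure.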

[2] = Cytotoxicity against mouse SMA cells assessed as growth inhibition at 25 uM after 72 hrs by MTT assay relative to control; format: functional; settings: read-out: GI; outline: as §1
[3] = Cytotoxicity against human MIA cells assessed as growth inhibition at 25 uM after 72 hrs by MTT assay relative to control; format: functional; settings: read-out: GI; outline: as §1
[4] = Cytotoxicity against human SJ-G2 cells assessed as growth inhibition at 25 uM after 72 hrs by MTT assay relative to control; format: functional; settings: SJ-G2, 72 h, read-out: GI; outline: as §1
[5] = Cytotoxicity against human BE(2)-C cells assessed as growth inhibition at 25 uM after 72 hrs by MTT assay relative to control; format: functional; settings: read-out: GI; outline: as §1
[6] = tested on: DU-145; experiment: Cytotoxicity against human DU145 cells assessed as growth inhibition at 25 uM after 72 hrs by MTT assay relative to control; format: functional; settings: DU-145, 72 h, read-out: GI; outline: as §1
[7] = tested on: A-431; experiment: Cytotoxicity against human A431 cells assessed as growth inhibition at 25 uM after 72 hrs by MTT assay relative to control; format: functional; settings: A-431, 72 h, read-out: GI; outline: as §1
[8] = Cytotoxicity against human H460 cells assessed as growth inhibition at 25 uM after 72 hrs by MTT assay relative to control; format: functional; settings: NCI-H460, 72 h, read-out: GI; outline: as §1
[9] = tested on: A2780; experiment: Cytotoxicity against human A2780 cells assessed as growth inhibition at 25 uM after 72 hrs by MTT assay relative to control; format: functional; settings: A2780, 72 h, read-out: GI; outline: as §1
[10] = tested on: MCF7; experiment: Cytotoxicity against human MCF7 cells assessed as growth inhibition at 25 uM after 72 hrs by MTT assay relative to control; format: functional; settings: MCF7, 72 h, read-out: GI; outline: as §1
[11] = tested on: SW480; experiment: Cytotoxicity against human SW480 cells assessed as growth inhibition at 25 uM after 72 hrs by MTT assay relative to control; format: functional; settings: SW480, 72 h, read-out: GI; outline: as §1
[12] = tested on: HT-29; experiment: Cytotoxicity against human HT-29 cells assessed as growth inhibition at 25 uM after 72 hrs by MTT assay relative to control; format: functional; settings: HT-29, 72 h, read-out: GI; outline: as §1
[13] = Cytotoxicity against human U87 cells assessed as growth inhibition after 72 hrs by MTT assay; format: functional, U-87MG ATCC; settings: U-87 MG; outline: as §1
[14] = Cytotoxicity against mouse SMA cells assessed as growth inhibition after 72 hrs by MTT assay; format: functional; outline: as §1
[15] = Cytotoxicity against human SJ-G2 cells assessed as growth inhibition after 72 hrs by MTT assay; format: functional; settings: SJ-G2, 72 h; outline: as §1
[16] = Cytotoxicity against human MIA cells assessed as growth inhibition after 72 hrs by MTT assay; format: functional; outline: as §1
[17] = Cytotoxicity against human BE(2)-C cells assessed as growth inhibition after 72 hrs by MTT assay; format: functional; outline: as §1
[18] = tested on: DU-145; experiment: Cytotoxicity against human DU145 cells assessed as growth inhibition after 72 hrs by MTT assay; format: functional; settings: DU-145, 72 h; outline: as §1
[19] = Cytotoxicity against human H460 cells assessed as growth inhibition after 72 hrs by MTT assay; format: functional; settings: NCI-H460, 72 h; outline: as §1
[20] = tested on: A-431; experiment: Cytotoxicity against human A431 cells assessed as growth inhibition after 72 hrs by MTT assay; format: functional; settings: A-431, 72 h; outline: as §1
[21] = tested on: A2780; experiment: Cytotoxicity against human A2780 cells assessed as growth inhibition after 72 hrs by MTT assay; format: functional; settings: A2780, 72 h; outline: as §1
[22] = tested on: MCF7; experiment: Cytotoxicity against human MCF7 cells assessed as growth inhibition after 72 hrs by MTT assay; format: functional; settings: MCF7, 72 h; outline: as §1
[23] = tested on: SW480; experiment: Cytotoxicity against human SW480 cells assessed as growth inhibition after 72 hrs by MTT assay; format: functional; settings: SW480, 72 h; outline: as §1
[24] = tested on: HT-29; experiment: Cytotoxicity against human HT-29 cells assessed as growth inhibition after 72 hrs by MTT assay; format: functional; settings: HT-29, 72 h; outline: as §1

SMILES	inhibition of growth at 25 µM [1] [%]	inhibition of growth at 25 µM [2] [%]	inhibition of growth at 25 µM [3] [%]	inhibition of growth at 25 µM [4] [%]	inhibition of growth at 25 µM [5] [%]	inhibition of growth at 25 µM [6] [%]	inhibition of growth at 25 µM [7] [%]	inhibition of growth at 25 µM [8] [%]	inhibition of growth at 25 µM [9] [%]	inhibition of growth at 25 µM [10] [%]	inhibition of growth at 25 µM [11] [%]	inhibition of growth at 25 µM [12] [%]	GI50 [13] [µM]	GI50 [14] [µM]	GI50 [15] [µM]	GI50 [16] [µM]	GI50 [17] [µM]	GI50 [18] [µM]	GI50 [19] [µM]	GI50 [20] [µM]	also measured
O=C(NCCCCc1ccccc1)c1ccc[nH]1	< 0	6	15	8	< 0	10	12	11	13	23	< 0	16									
O=C(NCCCc1ccccc1)c1ccc[nH]1	11	8	10	0	< 0	< 0	1	13	10	21	7	16									
O=C(NCC(c1ccccc1)c1ccccc1)c1cc(Br)c(Br)[nH]1	48	80	69	56	> 100	56	56	67	94	> 100	33	82	36	11	27	18	16	21	18	19	GI50 [21]: 13 µM; GI50 [22]: 10 µM; GI50 [23]: 34 µM; GI50 [24]: 16 µM
O=C(NCc1ccc(-c2ccccc2)cc1)c1ccc[nH]1	77	53	74	33	72	87	81	59	58	79	93	78	11	21	> 50	6.5	11	6.5	> 50	5.8	GI50 [21]: 11 µM; GI50 [22]: 5.7 µM; GI50 [23]: 4.3 µM; GI50 [24]: 4.3 µM
O=C(NCc1ccc(-c2ccccc2)cc1)c1cc(Br)c(Br)[nH]1	58	59	82	17	57	64	90	61	66	70	97	78	> 50	17	> 50	3.4	4.2	2.6	21	3.7	GI50 [21]: 6.4 µM; GI50 [22]: 3.1 µM; GI50 [23]: 2.4 µM; GI50 [24]: 3.4 µM
O=C(NCCc1ccccc1)c1cc(Br)c(Br)[nH]1	< 0	53	19	22	62	< 0	7	19	58	70	1	46									
O=C(NCCCc1ccccc1)c1cc(Br)c(Br)[nH]1	< 0	45	21	8	< 0	< 0	5	25	48	63	< 0	41									
O=C(NCCCCc1ccccc1)c1cc(Br)c(Br)[nH]1	< 0	40	34	14	< 0	19	24	17	56	70	< 0	41									
O=C(NCc1ccc(Cl)cc1)c1ccc[nH]1	4	10	1	< 0	< 0	< 0	< 0	< 0	2	10	4	10									
O=C(NCc1ccc(Cl)c(Cl)c1)c1cc(Br)c(Br)[nH]1	55	84	77	70	44	66	57	66	90	> 100	22	77	27	17	18	17	24	20	19	20	GI50 [21]: 15 µM; GI50 [22]: 12 µM; GI50 [23]: 33 µM; GI50 [24]: 17 µM
O=C(NCCc1ccc(O)cc1)c1cc(Br)c(Br)[nH]1	< 0	46	20	44	101	3	68	11	90	81	< 0	48	> 50	23	30	43	16	> 50	39	20	GI50 [21]: 11 µM; GI50 [22]: 12 µM; GI50 [23]: > 50 µM; GI50 [24]: 28 µM
O=C(NCCc1ccccc1)c1ccc[nH]1	9	7	< 0	2	< 0	5	5	5	6	7	9	9									
